Rows were chosen to be rich in hits. Some 4.5% of all compounds tested hit in one or more screens of this group.
GPR7 antagonist = antagonists of human GPR7 (neuropeptides B/W receptor 1) | GPR7-expressing cells, fluorescence antagonist assay | P48145 | 290,000 tested, 1.1% active | AID 1861 | inhibition, % at 4.4 µM; in the data active = inhibition above about 16%, passing the limit was not always enough;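 note: cells stimulated with the agonist NPW; 0% = agonist with vehicle and 100% = vehicle without agonist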
TAAR1 antag = human TAAR1 antagonism | Q96RJ0 | inhibition, % at 3 µM | AID 624466 | 360,000 tested, 1.5% active | CHO RD-HGA16 TAAR1, Fluo-8 calcium fluorescence, antagonist;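 active = inhibition above a per-plate cutoff, the mean inhibition of test compounds on that plate plus 3 SD, cut at about 49% in these data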;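 note: 0% = DMSO plus EC80 beta-PEA response and 100% = DMSO alone without agonist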
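Test system: RD-HGA16 CHO cells with stable hTAAR1 and Gα16 / Probe or stimulus: EC80 β-phenethylamine stimulus / Times: seeding 17-24 h prior, 75-min 37 °C, 30-min RT dye loading / Detection: Fluo-8 calcium-sensitive fluorescence / Read-out basis: % inhibition scaled between DMSO and EC80 PEA controls / Repeats: singlicate, one well per test compound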
OX1R antag-1 = antagonists of human orexin 1 receptor. AID 434989. 330,000 tested, 0.43% active. CHO/OX1R cells, Fluo-8 calcium fluorescence, orexin A. inhibition, % at 5 µM;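 active = inhibition above its plate's threshold, mean inhibition of all tested compounds on the plate plus 3 SD, cut at about 37% in these data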;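 note: 0% = orexin A challenge wells and 100% = SB-334867-A antagonist wells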
Target sequence (O43613 whole entry, looked up): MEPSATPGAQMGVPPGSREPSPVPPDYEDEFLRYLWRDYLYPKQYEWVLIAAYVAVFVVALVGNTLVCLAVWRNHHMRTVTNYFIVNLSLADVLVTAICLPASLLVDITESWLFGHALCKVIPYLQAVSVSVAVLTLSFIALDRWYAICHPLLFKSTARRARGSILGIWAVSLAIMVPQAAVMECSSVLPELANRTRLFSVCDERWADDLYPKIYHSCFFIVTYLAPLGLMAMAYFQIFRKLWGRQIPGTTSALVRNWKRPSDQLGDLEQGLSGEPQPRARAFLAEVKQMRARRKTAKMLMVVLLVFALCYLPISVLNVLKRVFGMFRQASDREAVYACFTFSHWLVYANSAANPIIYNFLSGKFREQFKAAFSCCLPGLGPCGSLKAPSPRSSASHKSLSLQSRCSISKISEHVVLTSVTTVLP
TAAR1 ag = agonists of human TAAR1; Q96RJ0; 360,000 tested, 0.99% active; CHO RD-HGA16 TAAR1, Fluo-8 calcium fluorescence; vehicle wells 0%, saturating PEA agonist 100%; activation, % at 3 µM;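 active = activation above the mean activation of all test compounds in the run plus 3 SD, cut at about 38% in these data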
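System: CHO-derived RD-HGA16 cells with stable Gα16 and human TAAR1 / Times: 17-24 h plating, Fluo-8 75 min 37 °C, 30 min RT / Technique: calcium-sensitive Fluo-8 signal, excitation 470-495, emission 515-575 nm / Measure: % activation relative to PEA EC100 response / Benchmarks: DMSO and PEA EC100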
OX1R antag-2 = OX1R (human) antagonism. O43613. OX1R-expressing cells, FRET antagonist read-out. inhibition, % at 6.6 µM. 330,000 tested, 1.8% active. AID 485270; in the data active = inhibition mostly above about 38%, no sharp cut-off; inactive = mostly below about 40%;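 note: 0% = agonist challenge alone and 100% = reference antagonist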
CHO parental Ca = signal in parental CHO cells, OX1R antagonist counter-screen | parental CHO-K1, ATP-induced calcium, Fluo-8 fluorescence | inhibition, % at 5.6 µM | 330,000 tested, 0.63% active | AID 463079;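 active = inhibition above that plate's mean sample inhibition plus 3 SD, cut at about 26% in these data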;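 note: 0% = ATP-challenged DMSO wells and 100% = DMSO wells without ATP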
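Assay system: parental CHO cells; Read-out basis: percent inhibition of ATP-evoked calcium rise, normalized to controls; Benchmarks: ATP and no-ATP DMSO wells; Compound dosing: single nominal dose of 5.6 µM per compound; Signal: Fluo-8 calcium dye fluorescence; Also added: ATP as calcium-mobilizing challenge; Repeats: singlicate.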
Starred values were filed as active, the others as inactive; . = not tested or not shown.

SMILES	GPR7 antagonist	TAAR1 antag	OX1R antag-1	TAAR1 ag	OX1R antag-2	CHO parental Ca
COc1cc(C2NC(=O)NC(C)=C2C(=O)OC2CCCCC2)cc(Cl)c1O (centres undefined)	-19	6	-27	1	19	-12
CC(=O)N(Cc1ccc(F)cc1)c1cccc(C)c1C	4	11	-5	1	10	1
CC(C)c1ccc(CN2CC(C(=O)Nc3ccccc3)CC2=O)cc1 (centres undefined)	17*	6	6	3	4	-6
CC(C)Oc1ccc(OCCNC2CCCC2)cc1	-3	-1	-7	1	7	0
COc1ccccc1OC(=O)Nc1ccc(Cl)cc1	-5	24	-3	6	10	31*
C=CC[C@H](CC(=O)N(CCO)Cc1ccccc1)C(=O)NC[C@@H](OC(=O)[C@@H](CC=C)Cc1ccc(F)cc1)c1ccccc1	.	56*	10	11	7	-14
C=CCC[C@H](Cc1ccc(F)cc1)C(=O)O[C@H](CNC(=O)[C@@H](CC=C)CC(=O)N(CCO)Cc1ccccc1)c1ccccc1	.	56*	21	8	10	-7
CCOC(=O)C1=C(C(=O)OCC)C2N(Cc3ccccc3)c3ccccc3[C@@]23C[C@@H](C(=O)OC)N(S(=O)(=O)c2ccc(C(F)(F)F)cc2)C3=N1 (some centres undefined)	.	-25	.	1	.	.
CCCc1nc2nc(C)c(NS(=O)(=O)c3ccc([N+](=O)[O-])cc3)c(=O)n2[nH]1	10	-7	-54	2	50*	-5
O=c1oc2ccccc2cc1-c1nc(-c2cccs2)cs1	-12	14	3	3	51*	-30
O=C(CN1C(=O)NC2(CCCC2)C1=O)NCCN1C(=O)S/C(=C\c2ccccc2F)C1=O	.	18	-18	4	51*	-22
COC(=O)N(NC(=O)C(O)(CCC(C)C)CCC(C)C)c1ccccc1	24*	-1	-12	0	11	-23
CC(C)(C)NCCC(O)c1cc(C(F)(F)F)nc2c(C(F)(F)F)cccc12 (centres undefined)	.	15	.	38*	.	.
N#C/C(=C/c1cccc(O)c1)C(=O)NCc1ccc(Cl)cc1	0	-20	-16	13	6	-21
CN(C)c1ccc(/C=C/c2nc3ccccc3c(=O)n2CCO)cc1	1	28	3	19	52*	7
O=C(N/N=C/c1ccc([N+](=O)[O-])cc1)c1cc(C2CC2)[nH]n1	-9	-33	-11	3	68*	-2
CCSc1nnc(NC(=O)CCNC(=O)c2ccccc2Cl)s1	.	-13	-3	14	3	-19
O=C1c2ccccc2C(c2nnnn2Cc2ccccc2)N1Cc1ccc(F)cc1 (centres undefined)	.	-15	.	1	.	.
C[C@@H]1CN([C@@H](C)CO)C(=O)CCCn2nncc2CO[C@@H]1CN(C)S(=O)(=O)c1ccc2c(c1)OCCCO2	.	-9	.	2	.	.
O=CN/N=C/c1c(O)ccc2ccccc12	-7	-18	-12	3	20	-2
Cc1ccc(CNC(=O)C2CCCN(S(=O)(=O)c3cnc[nH]3)C2)cc1 (centres undefined)	-4	-13	3	1	6	-4
CC(=O)c1ccc2c3c(cccc13)C(=O)N(c1c(C)nn(C)c1C)C2=O	-10	1	-15	3	67*	-12
O=C(NCc1cccc(C(F)(F)F)c1)c1ccc[nH]1	-11	-17	7	2	-12	-13
CCN1C(=O)/C(=C/C=C2/SCCN2C)SC1=S	1	7	-4	39*	28	-7
CCOC(=O)C[C@@H]1OC[C@H](CO)N1S(=O)(=O)c1ccc(C)cc1	.	-23	.	3	.	.
SMILES	GPR7 antagonist	TAAR1 antag	OX1R antag-1	TAAR1 ag	OX1R antag-2	CHO parental Ca
Cc1ccc[n+](CC(=O)Nc2ccc(C)c(C)c2)c1	-14	7	-5	2	-10	1
CCN(CCN(C)C)C(=O)c1ccc2c(c1NCCO)C(=O)c1ccccc1C2=O	1	-21	-8	-1	75*	-9
CCCOC(=O)c1ccc(Oc2c(-c3ccc(O)cc3O)n[nH]c2C)cc1	-12	16	4	15	2	50*
COC(=O)C1=C(N)N(c2ccccc2C(F)(F)F)C2=C(C(=O)CCC2)C1c1ccc2c(c1)OCO2 (centres undefined)	16	17	-20	1	16	48*
Cc1cccc(OCc2nnc(SCC(=O)Nc3sc(C)c(C)c3C#N)n2C)c1	-9	22	6	42*	7	7
CC(C)Cc1ccc(-c2cc3nc(NCCc4ccc(S(N)(=O)=O)cc4)ccn3n2)cc1	.	67*	.	23	.	.
CC(C)(C)c1csc(NC(=O)C2COc3ccccc3O2)n1 (centres undefined)	-19	22	-21	-1	14	-10
COc1ccc(-c2csc(NC(=O)C3CSC4(C)CCC(=O)N34)n2)c(OC)c1 (centres undefined)	.	-5	-32	0	28	-24
C/C(N)=C(/C#N)C(=O)COC(=O)CCCNC(=O)c1ccc(Cl)cc1	2	4	-17	3	18	-12
COc1ccc(NC(=O)c2ccc(CNS(=O)(=O)c3cccc(OC)c3)cc2)cc1	-2	7	-3	13	22	2
O=C(COC(=O)CCc1ccccc1)Nc1ccccc1OC(F)F	-1	-17	-11	-3	0	9
Cc1cccc(C)c1OCC(O)CN (centres undefined)	-11	-16	-9	41*	17	-13
Cc1ccc(/C(N)=N/OC(=O)c2ccc3ccccc3c2)cc1	4	-18	-5	2	24	-18
CCN(C(=O)COC(=O)c1ccccc1NCc1ccco1)c1c(N)n(Cc2ccccc2)c(=O)[nH]c1=O	.	-2	.	5	.	.
Cc1cccc(Cn2cc(SCC(=O)Nc3nccs3)c3ccccc32)c1	-3	9	-20	-2	34*	-17
COCCCNC1=C(Cl)C(=O)c2ccccc2C1=O	-8	-19	-1	4	56*	-7
Cc1ccc(C(=O)COC(=O)CCC(=O)NC2CCCCC2)cc1C	3	7	-23	5	7	6
COc1ccc(CCNC(=O)c2ccc(=O)[nH]n2)cc1OC	4	-3	-3	5	4	40*
Nc1nc2c(ncn2[C@@H]2O[C@H](C(=O)NCC(c3ccccc3)c3ccccc3)[C@@H](O)[C@H]2O)c(=O)[nH]1	.	-11	.	1	.	.
COc1ccc(CNC(=O)c2nn(-c3ccccc3)cc2OC)cc1	-2	-31	-19	12	10	-16

Bioassay records as filed in PubChem BioAssay.
